For assay [1], the system named is Mycobacterium tuberculosis. Briefly: Antimycobacterial activity against multidrug-resistant Mycobacterium tuberculosis isolate 16833 assessed as reduction in bacterial cell growth incubated for 7 days by microplate alamar blue assay. The assay is classed as functional. The conditions noted are these: isolate 16833, 168 h. The essentials: (§1)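 MABA: H37Rv or clinical MDR isolates (resistant to INH and RFP, Beijing Chest Hospital patients) grown to late log phase in 7H9 with glycerol, Tween 80 and ADC, washed, filtered and frozen. Two-fold compound dilutions with 2 × 10⁵ CFU per well, 37 °C; Alamar blue plus Tween 80 added on day 7, fluorescence (ex 530/em 590) read after 16–24 h. MIC = lowest concentration giving ≥90% fluorescence reduction versus mean of bacterium-only controls; RIF and INH as positive controls.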

Assay [2] concerns Mycobacterium tuberculosis. Description: Antimycobacterial activity against multidrug-resistant Mycobacterium tuberculosis isolate 16995 assessed as reduction in bacterial cell growth incubated for 7 days by microplate alamar blue assay. The assay is classed as functional. The conditions noted are these: isolate 16995, 168 h. An outline of the steps: as §1
For orientation: Alamar Blue is a resazurin reagent that responds to reducing activity.

≈ marks a conversion by molar mass, not a printed value.

What is called MIC90 is the lowest concentration that inhibits either 90% of growth or 90% of the strains tested, depending on the study. For `CO/N=C(\C)CCN1CCN(c2nc(=O)c3cc(C(F)(F)F)cc([N+](=O)[O-])c3s2)CC1`, the figures for the MIC90 in assay [1] and in assay [2] were 0.017 µg/mL (≈ 0.037 µM) and under 0.016 µg/mL, respectively.
In the same order, the values of `NNC(=O)c1ccncc1` [ISONIAZID] are over 40 µg/mL and over 40 µg/mL.
In the same order, the values of `CON=C1CCC(CN2CCN(c3nc(=O)c4cc(C(F)(F)F)cc([N+](=O)[O-])c4s3)[C@@H](C)C2)CC1` (some centres undefined) are under 0.016 µg/mL and under 0.016 µg/mL.
For the compound `CCO/N=C(\C)CCN1CCN(c2nc(=O)c3cc(C(F)(F)F)cc([N+](=O)[O-])c3s2)CC1`, the MIC90 in assay [1] and in assay [2] was under 0.016 µg/mL throughout.
As to `CCON=C1CCC(CN2CCN(c3nc(=O)c4cc(C(F)(F)F)cc([N+](=O)[O-])c4s3)C[C@H]2C)CC1` (some centres undefined), the MIC90 in assay [1] and in assay [2] was under 0.016 µg/mL in each case.
Regarding `CCON=C1CCC(CN2CCN(c3nc(=O)c4cc(C(F)(F)F)cc([N+](=O)[O-])c4s3)[C@H](C)C2)CC1` (some centres undefined), the MIC90 in assay [1] and in assay [2] was under 0.016 µg/mL throughout.
As to `C/C(CN1CCN(c2nc(=O)c3cc(C(F)(F)F)cc([N+](=O)[O-])c3s2)CC1)=N\OCc1ccccc1`, the MIC90 in assay [1] is under 0.016 µg/mL; in assay [2], 0.01 µg/mL (≈ 0.0192 µM).
In the same order, the values of `CCON=C1CCC(CN2CCN(c3nc(=O)c4cc(C(F)(F)F)cc([N+](=O)[O-])c4s3)C[C@@H]2C)CC1` (some centres undefined) are under 0.016 µg/mL and under 0.016 µg/mL.
In the same order, the values of `CCON=C1CCC(CN2C(C)CN(c3nc(=O)c4cc(C(F)(F)F)cc([N+](=O)[O-])c4s3)CC2C)CC1` (centres undefined) are under 0.016 µg/mL and under 0.016 µg/mL.
In the same order, the values of `CON=C1CCC(CN2CCN(c3nc(=O)c4cc(C(F)(F)F)cc([N+](=O)[O-])c4s3)CC2C)CC1` (centres undefined) are under 0.016 µg/mL and under 0.016 µg/mL.
On to `CCON=C1CCC(CN2CCN(c3nc(=O)c4cc(C(F)(F)F)cc([N+](=O)[O-])c4s3)CC2)CC1` (centres undefined), for which the MIC90 in assay [1] and in assay [2] was under 0.016 µg/mL each time.
Turning to `CCON=C1CC(CN2CCN(c3nc(=O)c4cc(C(F)(F)F)cc([N+](=O)[O-])c4s3)CC2)C1` (centres undefined), the MIC90 in assay [1] and in assay [2] was under 0.016 µg/mL in each case.
As for `C/C(CCN1CCN(c2nc(=O)c3cc(C(F)(F)F)cc([N+](=O)[O-])c3s2)CC1)=N\OCc1ccccc1`, the MIC90 in assay [1] and in assay [2] was under 0.016 µg/mL each time.
As for `O=c1nc(N2CCN(CC3CCCCC3)CC2)sc2c([N+](=O)[O-])cc(C(F)(F)F)cc12` [MACOZINONE], the MIC90 in assay [1] and in assay [2] was under 0.016 µg/mL in each case.
Consider `CON=C1CCC(CN2CCN(c3nc(=O)c4cc(C(F)(F)F)cc([N+](=O)[O-])c4s3)C[C@@H]2C)CC1` (some centres undefined), for which the MIC90 in assay [1] and in assay [2] was under 0.016 µg/mL throughout.
For the compound `CCON=C1CCC(CN2CCN(c3nc(=O)c4cc(C(F)(F)F)cc([N+](=O)[O-])c4s3)[C@@H](C)C2)CC1` (some centres undefined), the MIC90 in assay [1] and in assay [2] was under 0.016 µg/mL in each case.
On to `CCON=C1CCC(CN2CCN(c3nc(=O)c4cc(C(F)(F)F)cc([N+](=O)[O-])c4s3)CC2C)CC1` (centres undefined), for which the MIC90 in assay [1] and in assay [2] was under 0.016 µg/mL each time.
Take `CCO/N=C(\C)CN1CCN(c2nc(=O)c3cc(C(F)(F)F)cc([N+](=O)[O-])c3s2)CC1`: the MIC90 is under 0.016 µg/mL in assay [1] and 0.01 µg/mL (≈ 0.0218 µM) in assay [2].
In the same order, the values of `CON=C1CCC(CN2C(C)CN(c3nc(=O)c4cc(C(F)(F)F)cc([N+](=O)[O-])c4s3)CC2C)CC1` (centres undefined) are under 0.016 µg/mL and under 0.016 µg/mL.
In the same order, the values of `CO[C@H]1/C=C/O[C@@]2(C)Oc3c(C)c(O)c4c(O)c(c(/C=N/N5CCN(C)CC5)c(O)c4c3C2=O)NC(=O)/C(C)=C\C=C\[C@H](C)[C@H](O)[C@@H](C)[C@@H](O)[C@@H](C)[C@H](OC(C)=O)[C@@H]1C` [RIFAMPIN] are over 40 µg/mL and over 40 µg/mL.
For `CON=C1CCC(CN2CCN(c3nc(=O)c4cc(C(F)(F)F)cc([N+](=O)[O-])c4s3)C[C@H]2C)CC1` (some centres undefined) the same measures were under 0.016 µg/mL and under 0.016 µg/mL.
Turning to `CON=C1CCC(CN2CCN(c3nc(=O)c4cc(C(F)(F)F)cc([N+](=O)[O-])c4s3)CC2)CC1` (centres undefined), the MIC90 in assay [1] and in assay [2] was under 0.016 µg/mL in each case.

Source of the values: ChEMBL document CHEMBL4359877, “Identification of benzothiazinones containing an oxime functional moiety as new anti-tuberculosis agents” (Eur J Med Chem, 2019).
